This passage reports mitochondrial depolarization score results from PubChem BioAssay AID624062 (Broad Institute, 2012).

Molecules are shown by their SMILES. Inconclusive results are not listed.

The assay has as its system S. cerevisiae W303 JC-1 mitochondrial potential, flow cytometry. The assay can be described thus: yeast mitochondrial potential disruption, JC-1 dye – flow cytometry, single point, powder samples, mechanism study for antifungal respiration inhibitor project (AID 624062). The settings on record: stronger effect = higher value. The essentials: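 Test system: S. cerevisiae W303-1a yeast; medium: SD-CSM growth medium containing 2% glucose; measured by: flow cytometry, 488 nm excitation, JC-1 red FL2 and green FL1; reagent: JC-1 dye at 1 µg/mL; schedule: 4 h compound treatment at 30 °C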

With `CCOC(=O)N1C(=O)C2(CCCCC2)N(c2ccc(C)cc2)C1=S`, the mitochondrial depolarization score is 18.6.
